Source: PubChem
Hits are enriched below; roughly 3.7% of the tested compounds scored in any of these assays.
KCNQ1 inh: inhibitors of human KCNQ1 channel, primary screen, cell-based, thallium flux, high-throughput. Potassium voltage-gated channel subfamily KQT member 1 (Homo sapiens), P51787. CHO-K1 KCNQ1, FluxOR thallium flux fluorescence; stronger effect = higher value. B-score at 10 µM. actives 1.3% (n = 310,000);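 active = compounds whose thallium flux B-score, printed positive for inhibition, exceeds three library SD while starting fluorescence stays within three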;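 note: channel opened by potassium depolarization with thallium stimulus after 20 min compound exposure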
Kir21 inh: inhibitors of mouse Kir2.1 inward-rectifier potassium channel. Inward rectifier potassium channel 2 (Mus musculus), P35561. HEK293-Kir2.1, FluxOR thallium flux fluorescence; stronger effect = lower value. B-score at 10 µM. actives 0.85% (n = 310,000). AID 1672, 2009;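 active = fluorescence ratio B-score at or below minus 3 SD of library scores, with starting-brightness B-score within 2 SD, cut at about -4.2 in these data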;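 note: channel flux triggered by added potassium and thallium sulfate stimulus; B-score of peak minus minimum fluorescence over baseline after thallium stimulus; more negative B-score means stronger Kir2.1 block with less thallium influx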
KCNK9 inh: KCNK9 potassium channel inhibitors, primary screen, HEK293 cells, thallium flux. Potassium channel subfamily K member 9 (Homo sapiens), Q9NPC2. FluxOR thallium flux fluorescence; stronger effect = lower value. B-score at 10 µM. actives 1.2% (n = 310,000). AID 488922, 2010;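 active = ratio B-score over 3 SD below the library mean, with starting fluorescence within 5 SD of its mean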;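 note: negative B-score means less thallium flux so channel inhibition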
Target sequence (Q9NPC2 whole entry, looked up): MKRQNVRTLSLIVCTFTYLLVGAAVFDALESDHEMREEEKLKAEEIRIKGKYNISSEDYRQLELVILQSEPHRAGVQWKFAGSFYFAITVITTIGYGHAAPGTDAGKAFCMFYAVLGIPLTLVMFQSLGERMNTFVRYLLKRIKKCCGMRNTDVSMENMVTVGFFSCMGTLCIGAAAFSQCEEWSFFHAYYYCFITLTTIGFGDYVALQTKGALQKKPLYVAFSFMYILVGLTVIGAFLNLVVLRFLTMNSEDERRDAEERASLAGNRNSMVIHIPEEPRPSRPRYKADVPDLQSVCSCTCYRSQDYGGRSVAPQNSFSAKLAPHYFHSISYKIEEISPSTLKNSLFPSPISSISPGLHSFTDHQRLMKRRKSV
KCNK3 inh: human KCNK3 channel inhibitors, primary screen, CHO cells, FluxOR thallium flux, B-score; actives 0.84% (n = 340,000); FluxOR fluorescence; stronger effect = lower value; B-score at 10 µM; AID 602410, 2012;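 active = B-score under library mean minus 4 SD, starting fluorescence ratio at most library mean plus 5 SD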;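 note: more negative B-score means stronger inhibition of thallium flux through KCNK3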
KCNQ1 pot: potentiators or activators of KCNQ1 channel, primary screen, cell-based, thallium flux, high-throughput | AID 2648, 2010 | actives 0.35% (n = 310,000) | B-score at 10 µM | CHO-K1 KCNQ1, thallium flux FluxOR fluorescence; stronger effect = higher value | Potassium voltage-gated channel subfamily KQT member 1 (Homo sapiens), P51787;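 active = fluorescence ratio B-score, a plate-corrected score, at least three library SD, with initial intensity B-score within 5 SD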
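Material: CHO-K1 cells stably expressing KCNQ1. Medium: assay buffer for compound exposure, DMSO matched across wells. Reagent: K+/Tl+ depolarizing stimulus. Compound dosing: single-concentration screen. Times: 37 °C overnight plating, 90-min dark dye load, 20-min compound pretreatment. Technique: FluxOR Tl+ flux fluorescence.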
hERG protect: hERG rescue from dofetilide block, primary screen, cell-based, CHO-hERG, FluxOR thallium flux, dofetilide IC70; Voltage-gated inwardly rectifying potassium channel KCNH2 (Homo sapiens), Q12809; dofetilide IC70 present; activation (rescue from dofetilide block), less the hit threshold, % at 10 µM; actives 0.51% (n = 310,000);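 active = activation above the mean of controls blocked by dofetilide plus 5 SD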;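 note: thallium influx through hERG after potassium depolarization seen as dye fluorescence rise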
KCNK3 inh conf: retest of human KCNK3 channel inhibitors, confirmation, CHO cells, FluxOR thallium flux, triplicate. shares compounds with KCNK3 inh. FluxOR fluorescence; 0% buffer, 100% carvedilol maximal block. ratio percent of control, % at 10 µM. actives 99% (n = 2,400). AID 651638, 2012;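 active = ratio percent of control, averaged over triplicates, above buffer control mean plus 5 SD, cut at about 64% in these data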;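 note: ratio is the fluorescence rise from min to max over baseline after thallium stimulus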
KCNK3 noninduced: thallium flux inhibition in non-induced cells, primary screen, counter-screen for KCNK3 inhibitor project, cell-based, non-induced KCNK3 line, FluxOR thallium, triplicate; shares compounds with KCNK3 inh; non-induced KCNK3 parental cells; stronger effect = lower value; thallium flux ratio (lower = more inhibition) at 10 µM; actives 40% (n = 2,400); AID 651747, 2012;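 active = thallium flux ratio, averaged over three wells, more than 5 SD below the buffer control mean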;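 note: host cells are CHO cells without KCNK3 induction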
Of the large screens only hits and unclear results are named; the others gave an inactive call (follow-up assays come after a bar, where shown).

COc1ccc(C2=NS(=O)(=O)N(C)C(C(=O)Nc3cc(C)ccc3O)=C2)cc1OC	KCNQ1 inh 9, KCNK3 inh -9.23 | KCNK3 inh conf 95.3 | KCNK3 noninduced inactive
COc1ccc(-c2cc(OC)c3c(C)oc(C)c3c(=O)c2)cc1OC	KCNK3 inh -9 | KCNK3 inh conf 113 | KCNK3 noninduced 0.15
COc1ccc(/C=C/C(=O)c2ccc([N+](=O)[O-])o2)cc1	KCNK3 inh -10.7 | KCNK3 inh conf 99.0 | KCNK3 noninduced inactive
CC(c1ccccc1)N1C(=O)c2ccc(C(=O)Nc3ccccc3C(=O)O)cc2C1=O (configuration not stated)	none
CN(CC(=O)Nc1cccc(F)c1)CC(=O)Nc1ccccc1Oc1ccccc1	KCNK3 inh -9.02 | KCNK3 inh conf 105.3 | KCNK3 noninduced inactive
CCN(CC)c1ccc(S(=O)(=O)N(CC)CC)cc1NC(=O)C1CCCC1	KCNK3 inh -9.41 | KCNK3 inh conf 96.7 | KCNK3 noninduced inactive
CCc1ccc2c(CN3CCc4ccccc43)cc(=O)oc2c1	KCNK3 inh -13.2 | KCNK3 inh conf 83.3 | KCNK3 noninduced inactive
Cc1coc2cc3oc(=O)c(Cc4ccccc4)c(C)c3cc12	none
CCCN=C1CC(C)(C)CC(=O)/C1=C(/O)CCC	KCNK3 inh -9 | KCNK3 inh conf 99 | KCNK3 noninduced inactive
COc1ccc(OC)c(NC(=O)c2sc3ncnc(N4CCN(c5ccccn5)CC4)c3c2C)c1	KCNK3 inh -9.13 | KCNK3 inh conf 104.3 | KCNK3 noninduced inactive
Cc1cccc(C)c1OCc1cc(C(=O)N2CCCC2c2nonc2C)no1 (configuration not stated)	KCNK3 inh -9.45 | KCNK3 inh conf 108.3 | KCNK3 noninduced inactive
COc1cc(NC(=O)c2ccccc2)c(OC)cc1NC(=O)CN1CCOCC1	none
Cc1cc(C)c2nc(-c3cccnc3)cc(C(=O)NC(C)c3cnn(C)c3C)c2c1 (configuration not stated)	KCNK3 inh -9.2 | KCNK3 inh conf 111 | KCNK3 noninduced 0.16
CC1=NN(c2ccccc2)C(=O)/C1=C\C=C1/N(C)c2ccccc2C1(C)C	none
Cc1ccc2c(CN(C)Cc3cccc(Cl)c3)cc(=O)oc2c1C	KCNK3 inh -8.73 | KCNK3 inh conf 126.3 | KCNK3 noninduced inactive
CCOc1cc(CNc2ccccc2)cc(Br)c1OCc1ccc(F)cc1	KCNK3 inh -8.76 | KCNK3 inh conf 84.3 | KCNK3 noninduced 0.159
O=C(O)c1ccc(N=Nc2c(-c3ccccc3)[nH]oc2=O)cc1	none
COCCNC(=O)C(c1ccc(Cl)cc1)N(CCOC)C(=O)CCC(=O)Nc1ccccn1 (configuration not stated)	none
Cc1ccc2nc(-c3ccc(NC(=O)c4ccco4)cc3)[nH]c2c1	none
CCCc1cc(C(=O)Cc2ccc(C(=O)OCC)o2)c(O)cc1O	KCNK9 inh -17, KCNK3 inh -11 | KCNK3 inh conf 104 | KCNK3 noninduced 0.13
CC(C)(C)CC(=O)Nc1ccccc1N1CCN(c2ccccc2)CC1	none
Nc1[nH]c2cc([N+](=O)[O-])ccc2c1-c1ccccn1	KCNK3 inh -10.3 | KCNK3 inh conf 115.3 | KCNK3 noninduced 0.136
c1cnc(SCCCOc2ccc3ccccc3c2)nc1	KCNK3 inh -10.3 | KCNK3 inh conf 114.3 | KCNK3 noninduced 0.14
Cc1ccccc1OCc1nnc(SCC(=O)O)n1-c1ccccc1	none
Cc1ccc(S(=O)(=O)N2CCN(C(=O)CN3C(=O)CNC3=O)CC2)cc1	none (no result: KCNQ1 inh, Kir21 inh, KCNK9 inh, KCNQ1 pot, hERG protect)
COc1ccc(NS(=O)(=O)c2cccc(C(=O)NCc3ccccc3CN3CCCC3)c2)cc1	none (no result: KCNQ1 inh, Kir21 inh, KCNK9 inh, KCNQ1 pot, hERG protect)
Cc1ccc(N(C)S(=O)(=O)c2cc(-c3cnc(C4CC4)o3)ccc2C)cc1	KCNK3 inh -10.7 | KCNK3 inh conf 145.3 | KCNK3 noninduced inactive
COc1cc(CN(C)Cc2cc(=O)oc3cc(C)c(Cl)cc23)ccc1OC(F)F	KCNK3 inh -10.3 | KCNK3 inh conf 105.7 | KCNK3 noninduced inactive
CC(C)CNC(=S)N(Cc1ccco1)Cc1cc2cc3c(cc2[nH]c1=O)OCCO3	none
COc1cc(C)c(Cl)cc1S(=O)(=O)NCc1ccco1	none
CCn1c(C)[n+](Cc2ccccc2)c2ccc(Cl)cc21	none
COc1ccc(Cl)c2sc(N3CCN(C(=O)c4ccco4)CC3)nc12	KCNK3 inh -10.4 | KCNK3 inh conf 86.3 | KCNK3 noninduced inactive
CC(C)(C)C(=O)Nc1cccc(-c2nc3ccccc3[nH]2)c1	KCNK3 inh -10.6 | KCNK3 inh conf 93.3 | KCNK3 noninduced inactive
CCC1CCCCN1C(=O)c1ccc2c(c1)C(=O)N(c1ccc(C)cc1)C2=O (configuration not stated)	none
O=C(CSc1ccc2ccccc2n1)c1ccccc1	none
Cc1cc2nc(-c3cc(N4CCOCC4)ccc3[N+](=O)[O-])ccn2n1	none
O=C(COc1cccnc1[N+](=O)[O-])NCCc1ccccc1	none
CSc1ccccc1OCc1cc(C(=O)NCCc2nc(C)cc(C)n2)no1	none
COc1ccc(C2NS(=O)(=O)OCC2C)cc1 (configuration not stated)	none
COCCn1c(SCC(=O)NCC2CCCO2)nc2c([nH]c3ccccc32)c1=O (configuration not stated)	none
Cc1ccc(C)c(C(=O)COC(=O)c2c(-c3ccccc3)noc2C)c1	KCNK3 inh -14 (no result: KCNQ1 inh, Kir21 inh, KCNK9 inh, KCNQ1 pot, hERG protect) | KCNK3 inh conf 136 | KCNK3 noninduced inactive
